Active and inactive are the calls of the source. The calls are words filed in the database; no cut-off is given here.
Columns and labels:
[1] = system: HCC1937; assay: Effect on human HCC1937 cells assessed as reduction in KLF5 mRNA at 1 uM for 12 to 24 hrs by qPCR analysis; format: functional, cell-based; settings: time 12-24 hrs
Procedure, shortened: (§1)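 HCC1806 or HCC1937 cells treated with 1 μM for 12 h or 24 h; KLF5 mRNA quantified by qPCR; experimental triplicates, SD, t-test.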

[2] = system: HCC1806; assay: Effect on human HCC1806 cells assessed as reduction in KLF5 mRNA at 1 uM for 12 to 24 hrs by qPCR analysis; format: functional, cell-based; settings: time 12-24 hrs; procedure, shortened: as §1
[3] = system: HCC1806; assay: Downregulation of FGFBP in human HCC1806 cells treated at 1 to 3 uM for 24 hrs by immunoblotting analysis; format: functional, cell-based; settings: dose 1-3 µM
Procedure, shortened: (§2)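 HCC1806 or HCC1937 cells (RPMI-1640, 10% FBS, 37 °C, 5% CO2) treated 24 h; lysed with protease inhibitors, protein assayed, equal amounts run on SDS-PAGE, blotted to PVDF, blocked in 5% milk/PBS-0.2% Tween-20, probed for KLF5, FGFBP, p21, c-MYC and GAPDH loading control; HRP secondary, ECL detection.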

[4] = system: HCC1937; assay: Downregulation of FGFBP in human HCC1937 cells treated at 1 to 3 uM for 24 hrs by immunoblotting analysis; format: functional, cell-based; settings: dose 1-3 µM; procedure, shortened: as §2
[5] = system: HCC1806; assay: Upregulation of p21 in human HCC1806 cells treated at 1 to 3 uM for 24 hrs by immunoblotting analysis; format: functional, cell-based; settings: dose 1-3 µM; procedure, shortened: as §2
[6] = system: HCC1937; assay: Upregulation of p21 in human HCC1937 cells treated at 1 to 3 uM for 24 hrs by immunoblotting analysis; format: functional, cell-based; settings: dose 1-3 µM; procedure, shortened: as §2
[7] = system: HCC1806; assay: Downregulation of KLF5 in human HCC1806 cells treated at 1 uM by immunoblotting analysis; format: functional, cell-based; settings: time 12-72 hrs, TDE = time-dependent effect
Procedure, shortened: (§3)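 Time course: HCC1806 or HCC1937 cells exposed to 1 μM for the indicated times, pellets collected at each time point and lysed with protease inhibitors; equal protein immunoblotted after SDS-PAGE/PVDF transfer for KLF5, GAPDH loading control, ECL detection.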

[8] = system: HCC1937; assay: Downregulation of KLF5 in human HCC1937 cells treated at 1 uM by immunoblotting analysis; format: functional, cell-based; settings: time 12-72 hrs, TDE = time-dependent effect; procedure, shortened: as §3
[9] = system: HCC1806; assay: Induction of cell cycle arrest in human HCC1806 cells assessed as increase in accumulation of cells at G1 phase at 0.3 to 1 uM for 24 hrs by flow cytometric analysis; format: functional, cell-based; settings: dose 0.3-1 µM
Procedure, shortened: (§4)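 HCC1806 or HCC1937 cells seeded, cultured overnight, treated 24 h; fixed in 70% ethanol, RNase A 40 µg/ml, propidium iodide 10 µg/ml; flow cytometry with G1, S and G2/M percentages; experimental triplicates, SD.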

[10] = system: HCC1806; assay: Induction of cell cycle arrest in human HCC1806 cells assessed as decrease in accumulation of cells at S phase at 0.3 to 1 uM for 24 hrs by flow cytometric analysis; format: functional, cell-based; settings: dose 0.3-1 µM; procedure, shortened: as §4
[11] = system: HCC1937; assay: Induction of cell cycle arrest in human HCC1937 cells assessed as increase in accumulation of cells at G1 phase at 0.3 to 1 uM for 24 hrs by flow cytometric analysis; format: functional, cell-based; settings: dose 0.3-1 µM; procedure, shortened: as §4
[12] = system: HCC1937; assay: Induction of cell cycle arrest in human HCC1937 cells assessed as decrease in accumulation of cells at S phase at 0.3 to 1 uM for 24 hrs by flow cytometric analysis; format: functional, cell-based; settings: dose 0.3-1 µM; procedure, shortened: as §4
[13] = system: HCC1806; assay: Inhibition of cell growth in human HCC1806 cells infected with pCDH-3 Flag tagged KLF5 assessed as ectopic KLF5 expression at 100 to 10000 nM for 72 hrs by SRB assay; format: functional, cell-based; settings: dose 100-10000 nM
Procedure, shortened: (§5)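 HCC1806 or HCC1937 cells infected with pCDH-3×Flag-KLF5 or empty pCDH vector lentivirus, plated in 96-well format and treated 72 h; inhibition rate by sulforhodamine B staining read at 560 nm; experimental triplicates, SD.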

[14] = system: HCC1937; assay: Inhibition of cell growth in human HCC1937 cells infected with pCDH-3 Flag tagged KLF5 assessed as ectopic KLF5 expression at 100 to 10000 nM for 72 hrs by SRB assay; format: functional, cell-based; settings: dose 100-10000 nM; procedure, shortened: as §5
[15] = system: HCC1806; assay: Cytotoxicity against human HCC1806 cells assessed as reduction in cell viability at 10 to 10000 nM for 72 hrs by SRB assay; format: functional, cell-based; settings: dose 10-10000 nM
Procedure, shortened: (§6)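 HCC1806 or HCC1937 cells grown in RPMI-1640 with 10 % FBS at 37 °C, 5 % CO2, then exposed to graded compound concentrations for 72 h. Viability read by sulforhodamine B staining, absorbance at 560 nm. Experimental triplicates, SD shown.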

[16] = system: HCC1937; assay: Cytotoxicity against human HCC1937 cells assessed as reduction in cell viability at 10 to 10000 nM for 72 hrs by SRB assay; format: functional, cell-based; settings: dose 10-10000 nM; procedure, shortened: as §6
[17] = system: HCC1806; assay: Potency index, ratio of test compound to (S)-tert-butyl 2-(4-(4-chlorophenyl)-2,3,9-trimethyl-6H-thieno[3,2-f] [1,2,4]triazolo[4,3-a] [1,4]diazepin-6-yl)acetate for effect on human HCC1806 cells assessed as reduction in KLF5 level at 0.1 to 3 uM for 24 hrs; format: functional; settings: dose 0.1-3 µM
[18] = system: HCC1937; assay: Potency index, ratio of test compound to (S)-tert-butyl 2-(4-(4-chlorophenyl)-2,3,9-trimethyl-6H-thieno[3,2-f] [1,2,4]triazolo[4,3-a] [1,4]diazepin-6-yl)acetate for effect on human HCC1937 cells assessed as reduction in KLF5 level at 0.1 to 3 uM for 24 hrs; format: functional; settings: dose 0.1-3 µM
[19] = system: HCC1806; assay: Potency index, ratio of test compound to (S)-tert-butyl 2-(4-(4-chlorophenyl)-2,3,9-trimethyl-6H-thieno[3,2-f] [1,2,4]triazolo[4,3-a] [1,4]diazepin-6-yl)acetate for effect on human HCC1806 cells assessed as reduction in c-MYC level at 0.1 to 3 uM for 24 hrs; format: functional; settings: dose 0.1-3 µM
[20] = system: HCC1937; assay: Potency index, ratio of test compound to (S)-tert-butyl 2-(4-(4-chlorophenyl)-2,3,9-trimethyl-6H-thieno[3,2-f] [1,2,4]triazolo[4,3-a] [1,4]diazepin-6-yl)acetate for effect on human HCC1937 cells assessed as reduction in c-MYC level at 0.1 to 3 uM for 24 hrs; format: functional; settings: dose 0.1-3 µM
[21] = system: HCC1806; assay: Induction of cell cycle arrest in human HCC1806 cells assessed as increase in accumulation of cells at G1 phase at 0.1 to 0.3 uM for 24 hrs by flow cytometric analysis; format: functional, cell-based; settings: dose 0.1-0.3 µM
Procedure, shortened: (§7)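 Seeded cells were cultured overnight, then treated with compound for 24 h. Fixed in 70 % ethanol, treated with 40 µg/ml RNase A and stained with 10 µg/ml propidium iodide. Analysed by flow cytometry for G1, S and G2/M fractions. Experimental triplicates, SD shown.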

[22] = system: HCC1937; assay: Induction of cell cycle arrest in human HCC1937 cells assessed as increase in accumulation of cells at G1 phase at 0.1 to 0.3 uM for 24 hrs by flow cytometric analysis; format: functional, cell-based; settings: dose 0.1-0.3 µM; procedure, shortened: as §7
[23] = system: HCC1806; assay: Induction of cell cycle arrest in human HCC1806 cells assessed as increase in accumulation of cells at G1 phase at 0.3 uM for 24 hrs by flow cytometric analysis; format: functional, cell-based; procedure, shortened: as §7
[24] = system: HCC1937; assay: Induction of cell cycle arrest in human HCC1937 cells assessed as increase in accumulation of cells at G1 phase at 0.3 uM for 24 hrs by flow cytometric analysis; format: functional, cell-based; procedure, shortened: as §7
[25] = system: HCC1806; assay: Inhibition of DNA synthesis in human HCC1806 cell at 0.1 to 0.3 uM measured for 24 hrs by Edu incorporation assay; format: functional, cell-based; settings: dose 0.1-0.3 µM
Procedure, shortened: (§8)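 After 24 h treatment at different concentrations, cells were EdU-labelled with the Click-iT imaging kit, fixed and DNA-stained. Fluorescence micrographs were taken and five random fields counted per sample. Result given as % EdU-positive (EdU-positive/total cells). Experimental triplicates, SD shown.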

[26] = system: HCC1937; assay: Inhibition of DNA synthesis in human HCC1937 cell at 0.1 to 0.3 uM measured for 24 hrs by Edu incorporation assay; format: functional, cell-based; settings: dose 0.1-0.3 µM; procedure, shortened: as §8
[27] = system: HCC1806; assay: Inhibition of cell growth in human HCC1806 cells infected with pCDH-3 Flag tagged KLF5 assessed as ectopic KLF5 expression at 0.01 to 10000 nM for 72 hrs by SRB assay; format: functional, cell-based; settings: dose 0.01-10000 nM
Procedure, shortened: (§9)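 Cells infected with pCDH-3×Flag-KLF5 lentivirus, or vector control lentivirus, were plated and treated for 72 h. Inhibition rate measured by SRB assay. Experimental triplicates, SD shown.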

[28] = system: HCC1937; assay: Inhibition of cell growth in human HCC1937 cells infected with pCDH-3 Flag tagged KLF5 assessed as ectopic KLF5 expression at 0.01 to 10000 nM for 72 hrs by SRB assay; format: functional, cell-based; settings: dose 0.01-10000 nM; procedure, shortened: as §9
[29] = system: HCC1806; assay: Effect on KLF5 suppression in human HCC1806 cells at 50 to 200 nM for 24 hrs by immunoblotting analysis; format: functional, cell-based; settings: dose 50-200 nM
Procedure, shortened: (§10)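 Cells in RPMI-1640/10 % FBS treated with compound for 24 h, lysed with protease inhibitor cocktail, and protein quantified. Equal protein run on SDS-PAGE and blotted to PVDF. Blocked in 5 % milk in PBS-0.2 % Tween-20, probed for KLF5, c-MYC and FGF2, with GAPDH as loading control. HRP secondary antibody, ECL detection.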

[30] = system: HCC1937; assay: Effect on KLF5 suppression in human HCC1937 cells at 50 to 200 nM for 24 hrs by immunoblotting analysis; format: functional, cell-based; settings: dose 50-200 nM; procedure, shortened: as §10
[31] = system: HCC1806; assay: Effect on FGFPB suppression in human HCC1806 cells at 50 to 200 nM for 24 hrs by immunoblotting analysis; format: functional, cell-based; settings: dose 50-200 nM
[32] = system: HCC1937; assay: Effect on FGFPB suppression in human HCC1937 cells at 50 to 200 nM for 24 hrs by immunoblotting analysis; format: functional, cell-based; settings: dose 50-200 nM
[33] = system: HCC1806; assay: Effect on c-MYC suppression in human HCC1806 cells at 50 to 200 nM for 24 hrs by immunoblotting analysis; format: functional, cell-based; settings: dose 50-200 nM; procedure, shortened: as §10
[34] = system: HCC1937; assay: Effect on c-MYC suppression in human HCC1937 cells at 50 to 200 nM for 24 hrs by immunoblotting analysis; format: functional, cell-based; settings: dose 50-200 nM; procedure, shortened: as §10

## Cc1sc2c(c1C)C(c1ccc(Cl)cc1)=N[C@@H](CC(=O)OC(C)(C)C)c1nnc(C)n1-2
[1]
  Activity: Active
[2]
  Activity: Active
[3]
  Activity: Active
[4]
  Activity: Active
[5]
  Activity: Active
[6]
  Activity: Active
[7]
  Activity: Tde
[8]
  Activity: Tde
[9]
  Activity: Active
[10]
  Activity: Active
[11]
  Activity: Active
[12]
  Activity: Active
[13]
  inhibition: Active
[14]
  inhibition: Active

## Cc1nnn(C)c1-c1cnc2c3c4cnn(C)c4ccc3n([C@H](c3ccccc3)C3CCOCC3)c2c1
[15]
  Activity: Active
[16]
  Activity: Active
[17]
  Ratio: ~10
[18]
  Ratio: ~10
[19]
  Ratio: ~10
[20]
  Ratio: ~10
[21]
  Activity: Active
[22]
  Activity: Active
[23]
  Activity: Active
[24]
  Activity: Active
[25]
  inhibition: Active
[26]
  inhibition: Active
[27]
  inhibition: Active
[28]
  inhibition: Active

## CN(C)C/C=C/C(=O)Nc1ccc(C(=O)Nc2cccc(Nc3ncc(Cl)c(-c4c[nH]c5ccccc45)n3)c2)cc1
[15]
  Activity: Active
[16]
  Activity: Active
[29]
  Activity: Active
[30]
  Activity: Active
[31]
  Activity: Active
[32]
  Activity: Active
[33]
  Activity: Active
[34]
  Activity: Active

Source: ChEMBL document CHEMBL5712907, “Inhibition of super enhancer downregulates the expression of KLF5 in basal-like breast cancers” (Int J Biol Sci, 2018)
